{"source": "ChEMBL document CHEMBL4602651", "about": "“Development of selective mono or dual PROTAC degrader probe of CDK isoforms” (Eur J Med Chem, 2020)", "key": {"[1]": {"molecular_target": "T1, Protein cereblon/Cyclin-dependent kinase 9 (Homo sapiens) (UniProt P50750+Q96SW2)", "T1 sequence (P50750 whole entry, looked up)": "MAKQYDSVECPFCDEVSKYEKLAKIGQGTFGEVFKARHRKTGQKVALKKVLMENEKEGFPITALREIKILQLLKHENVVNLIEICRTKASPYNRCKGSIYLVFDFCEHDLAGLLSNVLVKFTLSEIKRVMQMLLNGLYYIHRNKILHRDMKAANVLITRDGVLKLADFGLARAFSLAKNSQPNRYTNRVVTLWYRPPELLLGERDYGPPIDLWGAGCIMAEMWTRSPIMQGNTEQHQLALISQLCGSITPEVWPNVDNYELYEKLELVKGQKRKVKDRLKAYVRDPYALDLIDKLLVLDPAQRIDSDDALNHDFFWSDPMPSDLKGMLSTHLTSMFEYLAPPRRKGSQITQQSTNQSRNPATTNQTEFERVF", "T1 sequence (Q96SW2 whole entry, looked up)": "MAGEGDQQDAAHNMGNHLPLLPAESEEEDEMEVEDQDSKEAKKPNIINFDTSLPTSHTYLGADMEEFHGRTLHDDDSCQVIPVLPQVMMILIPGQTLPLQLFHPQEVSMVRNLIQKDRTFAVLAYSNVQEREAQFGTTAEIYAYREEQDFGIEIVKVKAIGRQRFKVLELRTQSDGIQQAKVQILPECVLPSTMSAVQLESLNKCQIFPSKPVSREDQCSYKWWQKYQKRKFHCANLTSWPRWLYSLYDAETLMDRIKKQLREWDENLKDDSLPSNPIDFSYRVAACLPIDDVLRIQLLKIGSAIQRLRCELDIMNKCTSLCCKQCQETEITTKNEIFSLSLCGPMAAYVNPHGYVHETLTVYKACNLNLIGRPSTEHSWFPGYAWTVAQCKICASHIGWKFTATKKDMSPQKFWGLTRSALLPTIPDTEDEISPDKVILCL", "assay": "Protac activity at CRBN/CDK9 in AR-negative human PC3 cells assessed as induction of CDK9 protein degradation at 50 nM after 12 hrs by Western blot analysis", "assay_type": "cell-based", "conditions": "PC-3", "outline": "(§1)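 PC-3 cells (DMEM/F12 1:1, 10% FBS, 1% pen/strep, 37 °C, 5% CO2) plated at 5 × 10^5 per well, exposed to compound for 12 h. RIPA lysates with protease inhibitors; 50 µg total protein run on 10% SDS-PAGE, transferred to PVDF, blocked in 5% milk/TBS-T. Probed with anti-CDK9 (1/1000), β-tubulin loading control, HRP secondary, chemiluminescence; bands scored as degradation detected or not.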"}, "[2]": {"molecular_target": "T1, Protein cereblon/Cyclin-dependent kinase 9 (Homo sapiens)", "assay": "Protac activity at CRBN/CDK9 in AR-negative human PC3 cells assessed as induction of CDK9 protein degradation at 1 uM after 12 hrs by Western blot analysis", "assay_type": "cell-based", "conditions": "PC-3", "outline": "as §1"}, "[3]": {"molecular_target": "Protein cereblon/Cyclin-dependent kinase 2 (Homo sapiens) (UniProt P24941+Q96SW2)", "assay": "Protac activity at CRBN/CDK2 in AR-negative human PC3 cells assessed as induction of CDK2 protein degradation at 50 nM after 12 hrs by Western blot analysis", "assay_type": "cell-based", "conditions": "PC-3", "outline": "(§2)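 PC-3 cells (5 × 10^5 per well) treated 12 h at single concentrations (50 nM, 500 nM, 1, 5 or 30 µM). RIPA lysates (50 µg) run on 10% SDS-PAGE and immunoblotted for CDK2, CDK5, CDK9 with β-tubulin loading control, then detected by chemiluminescence. Band intensities quantified densitometrically.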"}, "[4]": {"system": "PC-3", "assay": "Antiproliferative activity against AR-negative human PC3 cells assessed as reduction in cell viability after 5 days by CCK8 assay", "assay_type": "functional, cell-based", "conditions": "PC-3, 120 h", "outline": "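Cells seeded at 3 × 10^3 per well for 24 h, then dosed in 10-point, 3-fold serial dilution from 10 µM. CCK-8 added after 5 days, 4 h at 37 °C, absorbance at 450 nm. IC50 averaged from three separate determinations (at least two independent runs, duplicate wells). PC-3 grown in DMEM/F12 (1:1), LO2 in RPMI 1640, both with 10% FBS.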"}, "[5]": {"molecular_target": "T1, Protein cereblon/Cyclin-dependent kinase 9 (Homo sapiens)", "assay": "Protac activity at CRBN/CDK9 in AR-negative human PC3 cells assessed as induction of CDK9 protein degradation at 30 uM after 12 hrs by Western blot analysis", "assay_type": "cell-based", "conditions": "PC-3", "outline": "as §1"}, "[6]": {"molecular_target": "T2, Protein cereblon/Cyclin-dependent kinase 2/Cyclin-dependent kinase 9 (Homo sapiens, UniProt P24941+P50750+Q96SW2)", "assay": "Protac activity at CRBN/CDK2/CDK9 in AR-negative human PC3 cells assessed as induction of CDK2 protein degradation after 24 hrs by Western blot analysis", "assay_type": "cell-based", "conditions": "PC-3", "outline": "(§3)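 PC-3 cells exposed to a degrader concentration series, then immunoblotted for CDK2 and CDK9 versus β-tubulin. The figure legend gives 24 h exposure. DC50 taken as mean of 2 determinations from densitometry.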"}, "[7]": {"molecular_target": "T2, Protein cereblon/Cyclin-dependent kinase 2/Cyclin-dependent kinase 9", "assay": "Protac activity at CRBN/CDK2/CDK9 in AR-negative human PC3 cells assessed as induction of CDK9 protein degradation after 24 hrs by Western blot analysis", "assay_type": "cell-based", "conditions": "PC-3", "outline": "as §3"}, "[8]": {"system": "PC-3", "assay": "Induction of cell cycle arrest in human PC3 cells assessed as accumulation at S phase at 3 uM after 48 hrs by propidium iodide staining based flow cytometry (reference value: 17.96%)", "assay_type": "functional"}, "[9]": {"system": "PC-3", "assay": "Induction of cell cycle arrest in human PC3 cells assessed as accumulation at G0/G1 phase at 3 uM after 48 hrs by propidium iodide staining based flow cytometry (reference value: 59.80%)", "assay_type": "functional"}, "[10]": {"system": "PC-3", "assay": "Induction of cell cycle arrest in human PC3 cells assessed as accumulation at G2/M phase at 3 uM after 48 hrs by propidium iodide staining based flow cytometry (reference value: 22.24%)", "assay_type": "functional"}, "[11]": {"molecular_target": "T2, Protein cereblon/Cyclin-dependent kinase 2/Cyclin-dependent kinase 9", "assay": "Protac activity at CRBN/CDK2/CDK9 in AR-negative human PC3 cells assessed as induction of CDK9 protein degradation at 30 uM after 12 hrs by Western blot analysis", "assay_type": "cell-based", "conditions": "PC-3", "outline": "as §2"}, "[12]": {"molecular_target": "T2, Protein cereblon/Cyclin-dependent kinase 2/Cyclin-dependent kinase 9", "assay": "Protac activity at CRBN/CDK2/CDK9 in AR-negative human PC3 cells assessed as induction of CDK9 protein degradation at 1 uM after 12 hrs by Western blot analysis", "assay_type": "cell-based", "conditions": "PC-3", "outline": "as §2"}, "[13]": {"molecular_target": "T2, Protein cereblon/Cyclin-dependent kinase 2/Cyclin-dependent kinase 9", "assay": "Protac activity at CRBN/CDK2/CDK9 in AR-negative human PC3 cells assessed as induction of CDK2 protein degradation at 1 uM after 12 hrs by Western blot analysis", "assay_type": "cell-based", "conditions": "PC-3", "outline": "as §2"}, "[14]": {"molecular_target": "T2, Protein cereblon/Cyclin-dependent kinase 2/Cyclin-dependent kinase 9", "assay": "Protac activity at CRBN/CDK2/CDK9 in AR-negative human PC3 cells assessed as CDK2 degradation at 10^-1 to 10^3 nM after 12 hrs by Western blot analysis", "assay_type": "cell-based", "conditions": "PC-3"}, "[15]": {"molecular_target": "T2, Protein cereblon/Cyclin-dependent kinase 2/Cyclin-dependent kinase 9", "assay": "Protac activity at CRBN/CDK2/CDK9 in AR-negative human PC3 cells assessed as CDK9 degradation at 10^-1 to 10^3 nM after 12 hrs by Western blot analysis", "assay_type": "cell-based", "conditions": "PC-3"}}, "note": "The source made the active and inactive calls. The calls are words filed in the database; no cut-off is given here.", "data": [{"compound": "O=C(CCC(=O)N1CCN(Cc2ccc(NC(=O)c3n[nH]cc3Nc3ncnc4[nH]ccc34)cc2)CC1)NCCCCCCNc1cccc2c1C(=O)N(C1CCC(=O)NC1=O)C2=O", "note": "(stereo not given)", "values": [{"measurement": "Activity", "setting": "[1]", "result": "Active"}, {"measurement": "Activity", "setting": "[2]", "result": "Active"}, {"measurement": "Activity", "setting": "[3]", "result": "Active"}, {"measurement": "IC50", "setting": "[4]", "result": 3600, "unit": "nM"}, {"measurement": "Activity", "setting": "[5]", "result": "Active"}]}, {"compound": "O=C(CCC(=O)N1CCN(Cc2ccc(NC(=O)c3n[nH]cc3Nc3ncnc4[nH]ccc34)cc2)CC1)NCCCCNC(=O)COc1cccc2c1C(=O)N(C1CCC(=O)NC1=O)C2=O", "note": "(stereo not given)", "values": [{"measurement": "Activity", "setting": "[6]", "result": "inactive"}, {"measurement": "Activity", "setting": "[7]", "result": "inactive"}, {"measurement": "IC50", "setting": "[4]", "result": 13400, "unit": "nM"}]}, {"compound": "O=C(NC1CCNCC1)c1n[nH]cc1NC(=O)c1c(Cl)cccc1Cl", "note": "[AT-7519]", "values": [{"measurement": "IC50", "setting": "[4]", "result": 710, "unit": "nM"}]}, {"compound": "O=C(CCC(=O)N1CCC(NC(=O)c2n[nH]cc2NC(=O)c2c(Cl)cccc2Cl)CC1)NCCCCCCNC(=O)COc1cccc2c1C(=O)N(C1CCC(=O)NC1=O)C2=O", "note": "(stereo not given)", "values": [{"measurement": "IC50", "setting": "[4]", "result": 1310, "unit": "nM"}]}, {"compound": "CN1CCN(Cc2ccc(NC(=O)c3n[nH]cc3Nc3ncnc4[nH]ccc34)cc2)CC1", "values": [{"measurement": "Activity", "setting": "[8]", "result": 16.52, "unit": "%"}, {"measurement": "Activity", "setting": "[9]", "result": 45.58, "unit": "%"}, {"measurement": "Activity", "setting": "[10]", "result": 37.9, "unit": "%"}, {"measurement": "IC50", "setting": "[4]", "result": 690, "unit": "nM"}]}, {"compound": "O=C(CCC(=O)N1CCC(NC(=O)c2n[nH]cc2NC(=O)c2c(Cl)cccc2Cl)CC1)NCCCOCCOCCOCCCNC(=O)COc1cccc2c1C(=O)N(C1CCC(=O)NC1=O)C2=O", "note": "(stereo not given)", "values": [{"measurement": "IC50", "setting": "[4]", "result": 2020, "unit": "nM"}]}, {"compound": "O=C(CCC(=O)N1CCC(NC(=O)c2n[nH]cc2NC(=O)c2c(Cl)cccc2Cl)CC1)NCCCCNc1cccc2c1C(=O)N(C1CCC(=O)NC1=O)C2=O", "note": "(stereo not given)", "values": [{"measurement": "IC50", "setting": "[4]", "result": 23300, "unit": "nM"}]}, {"compound": "O=C(COc1cccc2c1C(=O)N(C1CCC(=O)NC1=O)C2=O)NCCCCCC(=O)N1CCN(Cc2ccc(NC(=O)c3n[nH]cc3Nc3ncnc4[nH]ccc34)cc2)CC1", "note": "(stereo not given)", "values": [{"measurement": "Activity", "setting": "[1]", "result": "Active"}, {"measurement": "Activity", "setting": "[3]", "result": "Active"}, {"measurement": "Activity", "setting": "[11]", "result": "Active"}, {"measurement": "Activity", "setting": "[12]", "result": "Active"}, {"measurement": "Activity", "setting": "[13]", "result": "Active"}, {"measurement": "IC50", "setting": "[4]", "result": 540, "unit": "nM"}]}, {"compound": "O=C(CCC(=O)N1CCN(Cc2ccc(NC(=O)c3n[nH]cc3Nc3ncnc4[nH]ccc34)cc2)CC1)NCCNc1cccc2c1CN(C1CCC(=O)NC1=O)C2=O", "note": "(stereo not given)", "values": [{"measurement": "Activity", "setting": "[14]", "result": "Active"}, {"measurement": "Activity", "setting": "[15]", "result": "Active"}]}, {"compound": "O=C(CCC(=O)N1CCC(NC(=O)c2n[nH]cc2NC(=O)c2c(Cl)cccc2Cl)CC1)NCCNc1cccc2c1C(=O)N(C1CCC(=O)NC1=O)C2=O", "note": "(stereo not given)", "values": [{"measurement": "IC50", "setting": "[4]", "result": 5950, "unit": "nM"}]}]}
